Active and inactive are the calls of the source. The rule behind the calls is not given here. Non-standard residues stand in square brackets, D forms with d. Residues, ends and D or L forms follow the SMILES beside them.
Tests used:
[1] = target: T1, Kappa-type opioid receptor (Homo sapiens, UniProt P41145); experiment: Displacement of [3H]U69,593 from human KOR expressed in HEK293 cell membranes incubated for 90 mins by liquid scintillation counting
Outline: (§1)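 Compound (10^-12 to 10^-4 M) incubated 90 min at 25°C in 100 mM Tris-HCl with 0.3% BSA. Cold ligands define nonspecific binding. Filters presoaked in 0.3% polyethylenimine; liquid scintillation counting. Ki from IC50 by Cheng-Prusoff; triplicate.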

[2] = target: T2, Delta-type opioid receptor (Homo sapiens, UniProt P41143); experiment: Displacement of [3H]diprenorphine from human DOR expressed in HEK293 cell membranes incubated for 90 mins by liquid scintillation counting
T2 sequence (P41143 whole entry): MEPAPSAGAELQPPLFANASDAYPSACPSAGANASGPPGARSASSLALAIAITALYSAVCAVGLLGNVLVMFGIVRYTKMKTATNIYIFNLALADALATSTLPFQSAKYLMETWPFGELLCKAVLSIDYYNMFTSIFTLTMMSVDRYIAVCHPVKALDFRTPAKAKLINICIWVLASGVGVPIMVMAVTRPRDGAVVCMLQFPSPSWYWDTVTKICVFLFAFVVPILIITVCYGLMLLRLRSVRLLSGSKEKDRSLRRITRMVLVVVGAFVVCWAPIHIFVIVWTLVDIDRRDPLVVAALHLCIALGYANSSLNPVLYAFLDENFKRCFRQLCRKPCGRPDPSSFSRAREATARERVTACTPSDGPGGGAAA

[3] = target: T3, Mu-type opioid receptor (Homo sapiens, UniProt P35372); experiment: Displacement of [3H]DAMGO from human MOR expressed in HEK293 cell membranes incubated for 90 mins by liquid scintillation counting; outline: as §1
T3 sequence (P35372 whole entry): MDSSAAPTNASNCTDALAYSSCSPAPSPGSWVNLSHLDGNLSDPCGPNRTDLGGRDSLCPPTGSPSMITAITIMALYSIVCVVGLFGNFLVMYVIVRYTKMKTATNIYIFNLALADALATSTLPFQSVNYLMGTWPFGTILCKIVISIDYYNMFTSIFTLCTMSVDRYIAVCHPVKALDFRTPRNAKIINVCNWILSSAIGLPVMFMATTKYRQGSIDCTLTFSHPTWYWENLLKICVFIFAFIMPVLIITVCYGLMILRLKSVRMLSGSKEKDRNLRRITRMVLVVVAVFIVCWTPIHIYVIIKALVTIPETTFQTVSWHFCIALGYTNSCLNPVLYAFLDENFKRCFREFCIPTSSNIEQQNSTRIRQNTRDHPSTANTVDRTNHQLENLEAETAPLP

[4] = target: T3, Mu-type opioid receptor; experiment: Displacement of [3H]DAMGO from human MOR expressed in HEK293 cell membranes at […] incubated for 90 mins by liquid scintillation counting
[5] = target: T1, Kappa-type opioid receptor; experiment: Binding affinity to KOR (unknown origin)
Outline: (§2)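 Displacement binding on membranes from HEK-293 cells stably expressing cloned human receptors; radioligand [³H]diprenorphine for DOR, [³H]U69,593 for KOR. Compounds tested at 10⁻¹²–10⁻⁴ M, incubated 90 min at 25°C in 100 mM Tris-HCl with 0.3% BSA. Nonspecific binding defined with cold ligand. Filter-bound radioactivity counted by liquid scintillation. Ki from IC50 via Cheng-Prusoff. Run in triplicate.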

[6] = target: T3, Mu-type opioid receptor; experiment: Binding affinity to MOR (unknown origin)
Outline: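 Test compounds were run at 10⁻¹²-10⁻⁴ M, incubated 90 min at 25°C in 100 mM Tris-HCl with 0.3% BSA. Nonspecific binding was defined with cold ligand. Filter-trapped radioactivity was counted by liquid scintillation, with filters presoaked in 0.3% polyethylenimine. Assays were run in triplicate. Ki was derived from IC50 by Cheng-Prusoff.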

[7] = target: T2, Delta-type opioid receptor; experiment: Binding affinity to DOR (unknown origin); outline: as §2
[8] = Antagonist activity against KOR in rabbit vas deferens smooth muscles assessed as inhibition of asimadoline-induced response; details: Oryctolagus cuniculus
[9] = target: T1, Kappa-type opioid receptor; experiment: Antagonist activity at human KOR expressed in HEK293 cells assessed as reduction of U50,488-induced inhibition of forskolin-induced cAMP accumulation by EIA method; type: functional, cell-based
[10] = target: T3, Mu-type opioid receptor; type: functional, cell-based, HEK293
[11] = target: T3, Mu-type opioid receptor; experiment: Agonist activity at human MOR expressed in HEK293 cells assessed as inhibition of forskolin-induced cAMP accumulation at 10^-12 to 10^-4 M by EIA method; type: functional, cell-based
Outline: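 Whole HEK-293 cells stably expressing hMOR, in serum-free medium with 0.5 mM IBMX, exposed 15 min at 37°C to 10 μM forskolin with or without compound (0.001 nM-100 μM). cAMP measured by EIA kit. Triplicate determinations; IC50 and Emax (% vehicle) as mean ± SE of 5-6 independent experiments.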

[12] = target: T2, Delta-type opioid receptor; experiment: Antagonist activity at human DOR expressed in HEK293 cells assessed as reduction of DPDPE-induced inhibition of forskolin-induced cAMP accumulation by EIA method; type: functional, cell-based
Outline: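 HEK-293 cells stably expressing hDOR, in serum-free medium with 0.5 mM IBMX, exposed 15 min at 37°C to 10 μM forskolin plus 10 μM DPDPE, with or without compound (0.001 nM-100 μM). cAMP by EIA kit. Triplicate determinations; IC50 as mean ± SE of 5-6 independent experiments.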

[13] = target: T3, Mu-type opioid receptor; experiment: Antagonist activity at human MOR expressed in HEK293 cells assessed as reduction of DAMGO-induced inhibition of forskolin-induced cAMP accumulation by EIA method; type: functional, cell-based
[14] = test system: Mus musculus; experiment: Antinociceptive activity in mouse model of visceral pain assessed as reduction in AcOH-induced stretching or writhing responses dosed intraperitoneally 5 mins before AcOH challenge; type: functional
Outline: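 Mice given 0.6% w/v AcOH in water ip (0.1 ml/10 g). Compound (0.5-10 mg/kg) or vehicle given ip 5 min earlier. Stretching/writhing counted for 10 min after AcOH. 6-8 mice per group, mean ± SEM; ED50 derived from the dose-response; Dunnett test after ANOVA.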

[15] = test system: Mus musculus; experiment: Antinociceptive activity in mouse model of visceral pain assessed as reduction in AcOH-induced stretching or writhing responses at 10 mg/kg, ip 5 mins before AcOH challenge and co-administered with 30 mg/kg, ip opioid antagonist NLX 15 mins before compound dosing; type: functional, organism-based
[16] = test system: Mus musculus; experiment: Antinociceptive activity in mouse model of visceral pain assessed as reduction in AcOH-induced stretching or writhing responses at 10 mg/kg, ip 5 mins before AcOH challenge and co-administered with 10 mg/kg, ip KOR antagonist norBNI 10 mins before compound dosing; type: functional, organism-based
[17] = test system: Mus musculus; experiment: Antinociceptive activity in mouse model of visceral pain assessed as reduction in AcOH-induced stretching or writhing responses at 10 mg/kg, ip 5 mins before AcOH challenge and co-administered with 10 mg/kg, ip DOR antagonist NTD 30 mins before compound dosing; type: functional, organism-based
[18] = test system: Mus musculus; experiment: Effect on spontaneous locomotor activity in mouse model of visceral pain at 0.5 to 10 mg/kg, ip dosed 5 mins before AcOH challenge measured within 6 hrs; type: ADME, organism-based; details: in vivo
[19] = test system: Mus musculus; experiment: Effect on grooming behavior in mouse model of visceral pain at 0.5 to 10 mg/kg, ip dosed 5 mins before AcOH challenge measured within 6 hrs; type: ADME, organism-based; details: in vivo
[20] = Stability in mouse serum after 3 hrs by RP-HPLC and ESI-MS analysis; type: ADME, cell-free
Outline: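 Compound incubated in mouse serum for 3 h to assess enzymatic stability.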

[21] = Toxicity in mouse model of visceral pain assessed as induction of straub tail at 0.5 to 10 mg/kg, ip dosed 5 mins before AcOH challenge measured within 6 hrs; type: organism-based; details: in vivo
[22] = test system: Mus musculus; experiment: Effect on circling behavior in mouse model of visceral pain at 0.5 to 10 mg/kg, ip dosed 5 mins before AcOH challenge measured within 6 hrs; type: ADME, organism-based; details: in vivo

T1 sequence (P41145 whole entry): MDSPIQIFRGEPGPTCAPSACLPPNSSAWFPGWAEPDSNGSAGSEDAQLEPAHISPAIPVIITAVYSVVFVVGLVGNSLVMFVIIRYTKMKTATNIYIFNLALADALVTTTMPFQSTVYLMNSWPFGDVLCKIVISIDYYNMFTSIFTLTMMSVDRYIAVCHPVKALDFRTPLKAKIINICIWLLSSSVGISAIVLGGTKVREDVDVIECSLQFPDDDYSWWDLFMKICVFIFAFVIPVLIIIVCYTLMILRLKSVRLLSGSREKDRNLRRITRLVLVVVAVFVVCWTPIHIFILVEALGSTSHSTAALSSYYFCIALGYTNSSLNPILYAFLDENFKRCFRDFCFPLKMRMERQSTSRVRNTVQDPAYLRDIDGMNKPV

## Cn1cc(C[C@H]2NC(=O)[C@H](Cc3ccccc3)NC(=O)[C@H]3CCCN3C(=O)[C@H](Cc3ccccc3)NC2=O)c2ccccc21
[1]
  Ki: > 100000 nM
[2]
  Ki: > 100000 nM
[3]
  Ki: > 100000 nM

## Cn1cc(C[C@@H]2NC(=O)[C@H](Cc3ccccc3)NC(=O)[C@H]3CCCN3C(=O)[C@H](Cc3ccccc3)NC2=O)c2ccccc21
[4]
  inhibition: < 50%
[1]
  Ki: > 100000 nM
[2]
  Ki: > 100000 nM

## O=C1CNC(=O)[C@H](Cc2ccccc2)NC(=O)[C@@H](Cc2c[nH]c3ccccc23)NC(=O)[C@H]2CCCN2C(=O)[C@H](Cc2ccc(O)cc2)N1 (cyclo(FGY[dP][dW]))
[5]
  Activity: 1 ×10⁻⁸ M

## C[C@H]1NC(=O)[C@H](Cc2c[nH]c3ccccc23)NC(=O)[C@H](Cc2ccccc2)NC(=O)[C@H]2CCCN2C1=O
[1]
  Ki: > 100000 nM
[2]
  Ki: > 100000 nM
[3]
  Ki: > 100000 nM

## O=C1N[C@@H](Cc2ccccc2)C(=O)N2CCC[C@@H]2C(=O)N[C@@H](Cc2ccccc2)C(=O)N[C@H]1Cc1c[nH]c2ccccc12 (cyclo(FWF[dP]))
[6]
  IC50: 260 nM
[1]
  Ki: 32 nM
[7]
  IC50: 2600 nM
[8]
  EC50: 1300 nM
[5]
  IC50: 47 nM
[2]
  Ki: > 100000 nM
[3]
  Ki: 127 nM

## O=C1NCCCC(=O)N2CCC[C@@H]2C(=O)N[C@@H](Cc2ccccc2)C(=O)N[C@H]1Cc1c[nH]c2ccccc12
[4]
  inhibition: < 50%
[9]
  inhibition: inactive
[10]
  IC50: 183 nM
[11]
  Activity: inactive
[12]
  inhibition: Dose-dependent effect
[1]
  Ki: > 100000 nM
[13]
  inhibition: inactive
[2]
  Ki: 3.08 nM

## C[C@@H]1NC(=O)[C@H](Cc2c[nH]c3ccccc23)NC(=O)[C@@H](Cc2ccccc2)NC(=O)[C@H]2CCCN2C1=O
[1]
  Ki: > 100000 nM
[2]
  Ki: > 100000 nM
[3]
  Ki: > 100000 nM

## O=C1NCCC(=O)N2CCC[C@@H]2C(=O)N[C@@H](Cc2ccccc2)C(=O)N[C@H]1Cc1c[nH]c2ccccc12
[14]
  inhibition: Dose-dependent effect
[14]; ip
  ED50: 0.64 mg/kg
[15]
  Activity: inactive
[9]
  inhibition: inactive
[16]
  Activity: Active
[10]
  IC50: 6.1 nM
[17]
  Activity: Active
[18]
  Activity: Non-Toxic
[12]
  inhibition: inactive
[1]
  Ki: > 100000 nM
[19]
  Activity: Non-Toxic
[20]
  Stability: Stable
[21]
  Activity: Non-Toxic
[22]
  Activity: Non-Toxic
[13]
  inhibition: inactive
[2]
  Ki: > 100000 nM
[3]
  Ki: 4.1 nM
